In publication PMC2745822 (The Journal of pharmacology and experimental therapeutics, 2008):
“And” between values parts separate entries of the source, which are not always exact repeats. Identical values can stand only once. Like-named read-outs stand apart in the source and are kept apart here.

Legend:
[1] = Formulation into homogeneous dosing solution; assay type: physicochemical; conditions: vehicles acceptable for in vivo studies
Outline: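 Test compound was jet-milled to uniform nanoparticles before vehicle formulation. It was then dissolved at 56.6 mg/ml in 10% Tween 80 in double-deionized water, with pH adjusted to about 7.0 using 1 N NaOH. The mixture was sonicated until a uniform homogeneous solution formed, for intraperitoneal dosing.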

rat M4 mAChR [2] = biological target: T1, rat M4 mAChR (Rattus norvegicus, UniProt P08485); conditions: ref Shirey et al., 2008, cited from earlier work
T1 sequence (P08485 1-478): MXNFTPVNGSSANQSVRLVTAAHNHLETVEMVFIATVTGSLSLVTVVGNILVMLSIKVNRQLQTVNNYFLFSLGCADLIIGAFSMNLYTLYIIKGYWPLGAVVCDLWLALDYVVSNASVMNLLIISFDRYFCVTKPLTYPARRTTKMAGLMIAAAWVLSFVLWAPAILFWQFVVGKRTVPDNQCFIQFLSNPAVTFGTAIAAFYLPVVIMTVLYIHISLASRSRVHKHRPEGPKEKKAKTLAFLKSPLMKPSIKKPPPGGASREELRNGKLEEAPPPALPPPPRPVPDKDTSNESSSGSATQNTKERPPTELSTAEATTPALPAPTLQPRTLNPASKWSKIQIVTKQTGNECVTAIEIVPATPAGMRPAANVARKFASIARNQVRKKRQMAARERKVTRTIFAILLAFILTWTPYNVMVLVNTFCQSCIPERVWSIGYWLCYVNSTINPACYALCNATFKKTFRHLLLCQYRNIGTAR

rM4 receptor [3] = biological target: T2, rM4 receptor (Rattus norvegicus, UniProt P08485); conditions: ref Shirey et al., 2008; cited from earlier work
T2 sequence (P08485 1-478): T1 sequence (P08485 1-478)

[4] = ref Shirey et al., 2008; cited from earlier work
other mAChR subtypes = conditions: ref Shirey et al., 2008; cited from earlier work
rat M4 mAChR [5] = biological target: T1, rat M4 mAChR; assay type: cell-based; conditions: compound alone
rM4 receptor [6] = biological target: T2, rM4 receptor; test: [3H]NMS equilibrium radioligand binding, membranes from rM4-expressing CHO cells; conditions: 0.1 nM [3H]NMS; concentrations up to 30 µM
[7] = test system: panel of 68 discrete GPCRs, ion channels, transporters, and enzymes; test: MDS Pharma LeadProfiling Screen radioligand binding panel; conditions: 10 µM; for VU0152099 with the single exception of GABAA receptors
[8] = Brain and plasma exposure pharmacokinetic profiling; assay type: in vivo, rat; conditions: male rats, 56.6 mg/kg i.p.; mean ± S.E.M., n = 3
Outline: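 Male Sprague-Dawley rats (225–250 g), fasted overnight. Test compound dissolved at 56.6 mg/ml in 10% Tween 80/water, pH ~7.0 (1 N NaOH), sonicated, and given at 56.6 mg/kg i.p. Brain and trunk plasma taken at 0.5, 1, 2 and 4 h, three rats per time point. Brain homogenized in acetonitrile/methanol and plasma precipitated with acidified acetonitrile, both with internal standard. Analyzed by positive-ESI LC-MS-MS, linear 50 ng/ml–100 µg/ml. AUC0-∞ by trapezoidal method.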

[9] = test system: amphetamine-induced hyperlocomotion in rats; test: Amphetamine-induced hyperlocomotion; assay type: in vivo, rat; conditions: 56.6 mg/kg i.p., 30-min pretreatment; 1 mg/kg s.c. amphetamine; 60 min
[10] = test system: motor performance in rats; test: Rotorod test; assay type: in vivo, rat; conditions: 30, 56.6, or 100 mg/kg i.p., 30-min pretreatment
Outline: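 Rats got one 120-s training trial, then two 85-s trials about 10 min apart, on a 7.5-cm rod turning at a constant 20 rpm. They were pretreated i.p. for 30 min with vehicle or test compound (30, 56.6 or 100 mg/kg, salt form, 1.0 ml/kg in 10% Tween 80/water, pH ~7.0). Time on the rod was recorded, capped at 85 s. Analysis was one-way ANOVA with Dunnett's test versus vehicle.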

[11] = biological target: T3, human M4 muscarinic receptor (Homo sapiens, UniProt P08173); conditions: in presence of compound
T3 sequence (P08173 1-479): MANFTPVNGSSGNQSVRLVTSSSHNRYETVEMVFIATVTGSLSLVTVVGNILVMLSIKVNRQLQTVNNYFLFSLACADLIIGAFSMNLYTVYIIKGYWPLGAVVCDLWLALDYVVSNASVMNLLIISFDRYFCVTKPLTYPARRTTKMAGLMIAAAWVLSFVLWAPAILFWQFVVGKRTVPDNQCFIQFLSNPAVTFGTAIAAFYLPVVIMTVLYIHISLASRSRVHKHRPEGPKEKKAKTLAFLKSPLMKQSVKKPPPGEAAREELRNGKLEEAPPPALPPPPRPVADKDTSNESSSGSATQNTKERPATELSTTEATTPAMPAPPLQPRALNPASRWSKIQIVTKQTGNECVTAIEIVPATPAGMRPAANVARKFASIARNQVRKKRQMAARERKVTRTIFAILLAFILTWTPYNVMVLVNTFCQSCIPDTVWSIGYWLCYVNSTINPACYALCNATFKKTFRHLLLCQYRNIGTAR

[12] = test system: amphetamine-induced hyperlocomotion in rats; conditions: ref Stanhope et al., 2001; cited from earlier work
[13] = ref Bodick et al., 1997; Shekhar et al., 2001, 2008; cited from earlier work

| Compound | formulation into homogeneous dosing solution [1] | EC50 (rat M4 mAChR [2]; read-out: M4 EC50) [µM] | potentiation (-fold shift) of the M4 ACh CRC (rat M4 mAChR [2]) [fold] | decrease in the ACh Ki (rM4 receptor [3]) [fold] | log P [4] | activation of the other mAChR subtypes (other mAChR subtypes) | response in the absence of an ACh EC20 (agonist activity) (rat M4 mAChR [5]) | displacement of [3H]NMS (rM4 receptor [6]) | displacement of binding, all targets tested [7] | Mean AUC (0-∞) brain [8] [ng·h/g] | Mean AUC(0-∞) plasma [8] [ng·h/mL] | t1/2 brain [8] [h] | t1/2 plasma [8] [h] | effect on amphetamine-induced hyperlocomotion [9] | effect on performance in the rotorod test [10] | maximal response to ACh [11] | effect on amphetamine-induced hyperlocomotion [12] | clinical efficacy [13] |
| --- | --- | --- | --- | --- | --- | --- | --- | --- | --- | --- | --- | --- | --- | --- | --- | --- | --- | --- |
| Cc1cc(C)c2c(N)c(C(=O)NCc3ccc(Cl)cc3)sc2n1 [VU10010, 3-amino-N-(4-chlorobenzyl)-4,6-dimethylthieno[2,3-b]pyridine-2-carboxamide] | unable to formulate VU10010 into a homogeneous solution in any acceptable vehicle | ~0.4 | 47 | 14 | ~ 4.5 and 4.5 | causes no activation of the other mAChR subtypes |  |  |  |  |  |  |  |  |  |  |  |  |
| COc1ccc(CNC(=O)c2sc3nc(C)cc(C)c3c2N)cc1 [VU0152100, 3-amino-N-(4-methoxybenzyl)-4,6-dimethylthieno[2,3-b]pyridine carboxamide] | afforded homogeneous dosing solutions in multiple vehicles acceptable for in vivo studies |  |  |  |  |  | neither VU0152099 nor VU0152100 elicited a response | neither M4 PAM displaced | less than 50% | 5726.35 ± 694.68 | 6570.35 ± 235.87 | 1.12 ± 0.01 | 1.62 ± 0.69 | produced robust decreases in amphetamine-induced hyperlocomotion | had no effect on performance in the rotorod test | approximately 130% |  |  |
| CCCCCCOc1nsnc1C1=CCCN(C)C1 [xanomeline, 3-[3-hexyloxy-1,2,5-thiadiazo-4-yl]-1,2,5,6-tetrahydro-1-methylpyridine] |  |  |  |  |  |  |  |  |  |  |  |  |  |  |  |  | reversal of amphetamine-induced hyperlocomotion in rats | demonstrated efficacy as both a cognition-enhancing agent and an antipsychotic agent |
